Most compounds without a hit are left out; they make up all but 3.1% or so of the library.
GalR3 antagonist = human GalR3 antagonism; AID 651719; O60755; actives 0.44% (n = 360,000); HEK293 GalR3-CNG cAMP membrane potential fluorescence; galR3 body fused to GalR1 C-terminus; inhibition, % at 3 µM;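 active means inhibition above the screen-wide average plus 3 SD, cut at about 13% in these data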;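 further: forskolin and galanin both at EC90 stimulate the cells; cAMP rise reported by CNG channel membrane potential dye signal; 0% = forskolin plus galanin with DMSO and 100% = forskolin alone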
OX1R antag-1 = human HCRTR1 antagonism; AID 434989; O43613; actives 0.43% (n = 330,000); CHO/OX1R cells, Fluo-8 calcium fluorescence, orexin A; inhibition, % at 5 µM;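 active means inhibition above its plate's threshold, mean inhibition of all tested compounds on the plate plus 3 SD, cut at about 37% in these data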;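 further: 0% = orexin A challenge wells and 100% = SB-334867-A antagonist wells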
GPR7 antagonist = human neuropeptides B/W receptor 1 antagonism | P48145 | GPR7-expressing cells, fluorescence antagonist assay | inhibition, % at 4.4 µM | actives 1.1% (n = 290,000); in the data active means inhibition above about 16%, passing the limit was not always enough;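 further: cells stimulated with the agonist NPW; 0% = agonist with vehicle and 100% = vehicle without agonist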
Target sequence (P48145 whole entry, looked up): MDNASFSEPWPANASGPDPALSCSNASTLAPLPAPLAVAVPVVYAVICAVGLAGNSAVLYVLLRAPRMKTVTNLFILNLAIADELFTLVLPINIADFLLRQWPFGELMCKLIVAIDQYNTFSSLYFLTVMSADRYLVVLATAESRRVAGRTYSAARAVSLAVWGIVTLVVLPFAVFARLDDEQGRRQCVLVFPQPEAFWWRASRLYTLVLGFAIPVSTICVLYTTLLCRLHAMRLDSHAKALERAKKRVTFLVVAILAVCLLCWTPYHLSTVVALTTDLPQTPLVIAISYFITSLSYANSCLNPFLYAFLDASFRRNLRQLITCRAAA
OX1R antag-2 = OX1R (human) antagonism | O43613 | OX1R-expressing cells, FRET antagonist read-out | actives 1.8% (n = 330,000) | inhibition, % at 6.6 µM; in the data active means inhibition mostly above about 38%, no sharp cut-off; inactive means mostly below about 40%;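 further: 0% = agonist challenge alone and 100% = reference antagonist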
CHO parental Ca = signal in parental CHO cells, OX1R antagonist counter-screen; inhibition, % at 5.6 µM; parental CHO-K1, ATP-induced calcium, Fluo-8 fluorescence; actives 0.63% (n = 330,000); AID 463079;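 active means inhibition above that plate's mean sample inhibition plus 3 SD, cut at about 26% in these data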;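 further: 0% = ATP-challenged DMSO wells and 100% = DMSO wells without ATP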
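Assay system: parental CHO cells; Read-out basis: percent inhibition of ATP-evoked calcium rise, normalized to controls; Benchmarks: ATP and no-ATP DMSO wells; Compound dosing: single nominal dose of 5.6 µM per compound; Signal: Fluo-8 calcium dye fluorescence; Also added: ATP as calcium-mobilizing challenge; Repeats: singlicate.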
GalR3 conf = GalR3 (human) antagonism, confirmation; AID 652245; shares compounds with GalR3 antagonist; inhibition, % at 3 µM; HEK293 GalR3 CNG cAMP biosensor, membrane potential fluorescence; galR3 fused to GalR1 carboxy tail; challenged with forskolin and galanin at EC90; actives 59% (n = 1,600);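 active means inhibition above the primary screen's cutoff, the mean inhibition of all screened compounds plus 3 SD, cut at about 13% in these data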;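 further: 0% = forskolin plus galanin and 100% = forskolin alone with DMSO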
HEK-CNG parental = counter-screen for GalR3 antagonists: nonspecific agonists in parental HEK-CNG cells; AID 652268; HEK293-CNG parental cells, cAMP membrane potential fluorescence; normalised: DMSO wells 0%, forskolin wells 100%; shares compounds with GalR3 antagonist; activation, % at 3 µM; actives 10% (n = 1,600); in the data active means activation above about 1.3%
Active calls of the source: *; x = no result shown.

SMILES | GalR3 antagonist | OX1R antag-1 | GPR7 antagonist | OX1R antag-2 | CHO parental Ca | GalR3 conf | HEK-CNG parental
CCCNC(=O)C12CCC(C)(c3nc4cc(C)c(C)cc4nc31)C2(C)C (stereo unspecified) | 16* | -28 | -9 | 21 | -19 | 4 | 0
Fc1ccc(CN2CCN(c3ncc(Cc4ccccc4)cn3)CC2)c(Cl)c1 | 82* | x | x | x | x | 109* | 0
CCn1c(CNC(=O)c2ccccc2F)cc2cc(C)ccc21 | -3 | x | 0 | x | x | x | x
CC(C)CCOc1cccc(OCC(=O)Nc2ccncc2)c1 | 92* | 55* | 21 | 44 | 59* | 110* | -1
N#C/C(N=Nc1ccccc1O)=N\Nc1ccccc1O | 61* | 12 | x | 22 | 26 | 84* | -2
CSc1ccccc1NC(=O)c1cnc2scc(C)n2c1=O | 23* | -26 | -6 | 14 | -20 | 5 | 0
Cc1ccc(CC(=O)OC(C)C(=O)NC2CCCCC2C)cc1C (stereo unspecified) | -7 | -19 | x | 5 | -18 | x | x
O=C1NCCCCC1NS(=O)(=O)c1ccc(Cl)cc1 (stereo unspecified) | -7 | -13 | -13 | -4 | -2 | x | x
CCN(C(=O)COC(=O)c1cccnc1SC)C1CCS(=O)(=O)C1 (stereo unspecified) | -3 | -31 | -1 | 11 | -2 | x | x
Cc1ccc(NC(=O)OC[C@@H]2CSCCS(=O)(=O)N2)cc1 | -3 | x | x | x | x | x | x
CCC(=O)Nc1cc(Cl)ccc1N1CCN(C(=O)CC)CC1 | 2 | -24 | -7 | 8 | -20 | x | x
O=C(O)CCN=CC1=C(O)CC(c2ccccc2)CC1=O (stereo unspecified) | -9 | 0 | -10 | 4 | 7 | x | x
C/C(=N\OCc1nc2ccccc2c(=O)n1/N=C/c1cc(C)cc([N+](=O)[O-])c1O)c1ccccc1 | 67* | -18 | 8 | 47* | -14 | 70* | -1
Cc1ccc2c(Cl)c(C(=O)NC3CC3)sc2c1 | -4 | x | -9 | x | x | x | x
COCCn1c(=O)[nH]c(=O)c2c1nc(-c1cc(Br)c3c(c1)OCO3)n2Cc1ccccc1 | 15* | -20 | -2 | 34 | -35 | 16* | 0
COc1cccc(C(C)(O)c2nc(-c3ccc(N(C)C)cc3)cs2)c1 (stereo unspecified) | 96* | x | x | x | x | 101* | -1
NCCCC[C@@H]1NC(=O)c2cc([N+](=O)[O-])cc(I)c2SC[C@@H](C(N)=O)NC(=O)[C@H](CCC(N)=O)NC1=O | -1 | 0 | -9 | 46 | -9 | x | x
Cc1cc(Cl)ccc1NS(=O)(=O)c1c(C)[nH]c(=O)[nH]c1=O | -7 | x | -10 | x | x | x | x
Cc1cc(-c2ccccc2)cc(=O)[nH]1 | 19* | x | x | x | x | 12 | 0
COc1ccccc1C(=O)Nc1nnc([C@H]2C[C@H](O)[C@@H](CO)O2)s1 | 25* | x | x | x | x | -2 | 0
O=C(/C=C/c1ccccc1[N+](=O)[O-])N1CCc2ccccc2C1 | -11 | -16 | 8 | 28 | -19 | x | x
Cc1ccc(C)c(NC(=O)CN(C)C(=O)c2oc3c(Cl)cccc3c2C)c1 | -5 | -2 | x | 17 | -5 | x | x
Cc1ccc(-n2nnnc2SCC(=O)c2cc(C)n(CC3CCCO3)c2C)cc1 (stereo unspecified) | 1 | -16 | x | 10 | -11 | x | x
CC(C)=C1Cc2ccccc2C1=O | 13* | -15 | -6 | 4 | -2 | 0 | 0
COc1ccc(NC(=O)C(=S)N2CCCC2)cc1 | 16* | -11 | -6 | 15 | -17 | 1 | 0
CC(c1ccc(Cl)cc1)n1c(-c2ccc3ccccc3n2)n[nH]c1=S (stereo unspecified) | 13* | -11 | -2 | 17 | 18 | 7 | 1
O=C(O)c1ccccc1NS(=O)(=O)c1cccc(-n2sc3ccccc3c2=O)c1 | 33* | x | -8 | x | x | 23* | 0
Cc1ccc(NC(=O)CCn2c(=O)c3cccn3c3ccccc32)c(C)c1 | -7 | -30 | -7 | 8 | -11 | x | x
Cc1ccc(S(=O)(=O)NC(C)(C)CN2CCCCC2)cc1 | -4 | -13 | 4 | 13 | -3 | x | x

Source: PubChem (The Scripps Research Institute Molecular Screening Center)
